# Assay results taken from publication PMC11178347 (Proteoglycan research, 2023).
# “Also recorded” adds a separate entry of the source. Ends that are not written are not given here.
# What was measured:
# [1] = tested on: collagen; conditions: ref unpublished studies; cited from earlier work
# [2] = Circular dichroism secondary structure of GQLY variants; format: physicochemical; conditions: 1 mg/mL, pH 8.5 sodium borate buffer; for Antiparallel / Helix / Others / Parallel / Turn: CD far-UV 190-250 nm, BESTSEL; for Structure difference between variants by CD: SRR-hyd vs GSG-hyd
# How it was run: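 Peptides at 1 mg/mL in pH 8.5 sodium borate buffer, quartz cell. Far-UV spectra 190–250 nm, baseline-corrected. Secondary-structure fractions fitted by least squares at each wavelength point, separating antiparallel β-sheet by twist angle and regular from distorted α-helix.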
# [3] = Peptide association with chondroitin sulfate; format: physicochemical; conditions: for Decrease in peptides associated per disaccharide / Percent Decrease in total peptide associated/GAG: with CS, before vs after 1 M NaCl and 8 M urea wash
# How it was run: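 Chondroitin sulfate (10 mg/mL) reacted overnight at pH 4.5 with peptide (theoretical 16% disaccharide substitution) in 0.1 M MES/8 M urea/0.2 wt% NaCl, with EDC 0.5:1 per disaccharide or without EDC. Stopped at pH 8.5, tangential-flow filtered (10 kDa). Agitated 30 min in 1 M NaCl/8 M urea, spin-filtered (10 kDa) and water-exchanged three times. Peptide measured by A280 against standard curves, before and after wash.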
# [4] = SRR-hyd conjugation to GAG backbones; format: physicochemical; conditions: following salt washing
# How it was run: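 Heparin, hyaluronic acid, chondroitin sulfate or dermatan sulfate (10 mg/mL) coupled to peptide with EDC (0.5:1 per disaccharide) in 0.1 M MES/8 M urea/0.2 wt% NaCl, pH 4.5, overnight. Quenched at pH 8.5, purified by tangential flow over a 10 kDa membrane, lyophilised. Peptide content from 280 nm absorbance using peptide standard curves, expressed per disaccharide (GAG mass divided by disaccharide mass).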
# [5] = tested on: platelet adhesion to immobilized fibrillar collagen; assay: Inhibition of platelet adhesion to immobilized fibrillar collagen under flow; format: cell-based; conditions: even at high concentrations; human whole blood, 1000 s−1
# How it was run: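 Flow channels coated with fibrillar type I collagen (100 μg/mL, 1 h, room temperature) and PBS-washed. Channels pre-incubated 1 h with test compound, or with its heparin or peptide component alone, at increasing concentrations, then flushed. Citrated human whole blood, pooled and used within 3 h, stained with Calcein-AM 30 min at 37 °C. Conjugate added to blood, perfused at 1000 s−1. Adherent platelets imaged by fluorescence and normalised to untreated control.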
# [6] = tested on: platelet binding; conditions: ref Biran & Pond, 2017; Linhardt et al., 2008; cited from earlier work
substance,measurement,setting,value
GQLYKSILY,Collagen binding,[1],also binding to collagen
GQLYKSILYGSGSG-hydrazide,Antiparallel,[2],25.6
same,Helix,[2],6.2
same,Others,[2],53.9
same,Parallel,[2],0
same,Turn,[2],14.3
same,Structure difference between variants by CD,[2],minimal difference in their structure
same,Decrease in peptides associated per disaccharide,[3],1.1%
same,Percent Decrease in total peptide associated/GAG,[3],15%
GQLYKSILYGSGSGSRR-NH2,"Peptide association with CS, without EDC","[3]; absence of EDC, initial 10 kDa purification",equivalent
same,Decrease in peptides associated per disaccharide,[3],5.7%
GQLYKSILYGSGSGSRR-hydrazide,Antiparallel,[2],21.8
same,Helix,[2],5.5
same,Others,[2],59.2
same,Parallel,[2],0
same,Turn,[2],13.5
same,Structure difference between variants by CD,[2],minimal difference in their structure
same,"Peptide association with CS, with EDC","[3]; after EDC reaction, initial 10 kDa purification",significantly more peptide association when using the SRR-hyd variant compared to the GSG-hyd variant; also recorded: more SRR-hyd associated with CS compared to the SRR-amide variant
same,Decrease in peptides associated per disaccharide,[3],5.2%
same,Percent Decrease in total peptide associated/GAG,[3],32%
chondroitin sulfate [CS],GQLY (SRR-hyd) conjugation supported by the GAG backbone,[4],same intermediate level of GQLY conjugation
dermatan sulfate [DS],GQLY (SRR-hyd) conjugation supported by the GAG backbone,[4],same intermediate level of GQLY conjugation
heparin,GQLY (SRR-hyd) conjugation supported by the GAG backbone,[4],greatest GQLY conjugation
same,"Platelet inhibition, in words",[5],no significant platelet inhibition
same,Platelet binding suppression,[6],known to suppress platelet binding
hyaluronic acid [HA],GQLY (SRR-hyd) conjugation supported by the GAG backbone,[4],least
